{"source": "ChEMBL document CHEMBL1275590", "about": "“Novel arylimidamides for treatment of visceral leishmaniasis” (Antimicrob Agents Chemother, 2010)", "key": {"[1]": {"experiment": "Induction of mutagenicity in Salmonella serovar Typhimurium TA 98 assessed as number of revertant colonies at 1 ug by Ames assay", "assay_type": "toxicity, Salmonella enterica subsp. enterica serovar Typhimurium", "conditions": "in vivo", "method_in_brief": "(§1)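 Ames plate incorporation with S. Typhimurium TA98 and TA100, with or without Aroclor 1254-induced rat liver S9 (10% vol/vol). Compound was dissolved in sterile water and serially diluted to 1–500 μg/plate. Positive controls were 2-nitrofluorene and sodium azide without S9, and 2-aminoanthracene with S9; sterile water and DMSO served as vehicles. Revertant colonies and background lawn were scored. A mutagen was defined as a mean revertant count at least 2-fold over solvent control. Single experiment.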"}, "Leishmania donovani [2]": {"test_system": "Leishmania donovani", "experiment": "Antileishmanial activity against Leishmania donovani promastigotes in BALB/c mouse assessed as inhibition of liver parasitemia at 100 mg/kg/day, po administered for five days", "assay_type": "functional", "parameters": "scale not given: the % may be the effect or the level left", "method_in_brief": "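Murine VL model in L. donovani-infected mice. Compounds were dissolved in water and given i.p. or p.o. once daily for 5 days (4 days for one i.p. regimen). Liver parasitemia was compared with untreated controls by unpaired Student's t test, P ≤ 0.05.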"}, "Mus musculus [3]": {"test_system": "Mus musculus", "experiment": "Toxicity in BALB/c mouse assessed as occurrence of tremor at 50 mg/kg, iv", "assay_type": "organism-based", "parameters": "dose 50 mg/kg, route intravenous", "conditions": "in vivo", "method_in_brief": "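Single-dose escalation: female BALB/c mice (n = 1 per dose level) given one i.v. dose in sterile water (10 ml/kg), 5–50 mg/kg, observed for 2 days.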"}, "Leishmania donovani [4]": {"test_system": "Leishmania donovani", "experiment": "Antileishmanial activity against Leishmania donovani WR378 infected in golden Syrian hamster assessed as reduction in spleen parasitemia at 100 mg/kg/day, po administered for five days", "assay_type": "functional", "conditions": "120 h", "method_in_brief": "(§2)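 11-day golden hamster VL model adapted from an 8-day method, using L. donovani WR378 metacyclic promastigotes. Dosing was oral, once daily for 5 days. Animals were euthanized on day 11 post-infection. Liver, spleen and femoral bone marrow (flushed with Schneider's medium) were harvested.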"}, "[5]": {"experiment": "Induction of mutagenicity in Salmonella serovar Typhimurium TA 98 assessed as number of revertant colonies at 500 ug by Ames assay in presence of Aroclor 1254-induced rat liver S9 metabolic activation system", "assay_type": "toxicity, subcellular, Salmonella enterica subsp. enterica serovar Typhimurium", "method_in_brief": "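Plate incorporation test, S. Typhimurium TA98 (and TA100), with or without Aroclor 1254-induced rat liver S9 (10% vol/vol). Compound dissolved in sterile water, serially diluted to 1–1,000 or 1–500 μg/plate. Positive controls: 2-nitrofluorene and sodium azide without S9, 2-aminoanthracene with S9; water and DMSO vehicle controls. Revertant colonies and background lawn scored; mutagen if mean revertants ≥2-fold solvent control. Single experiment.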"}, "Mus musculus [6]": {"test_system": "Mus musculus", "experiment": "Hepatotoxicity in BALB/c mouse assessed as alkaline phosphatase level in serum at 30 mg/kg/day, iv administered for five days (Rvb= 134 U/L)", "assay_type": "toxicity, organism-based", "parameters": "route intravenous", "conditions": "in vivo"}, "[7]": {"experiment": "Induction of mutagenicity in Salmonella serovar Typhimurium TA 98 assessed as number of revertant colonies at 10 ug by Ames assay in presence of Aroclor 1254-induced rat liver S9 metabolic activation system", "assay_type": "toxicity, subcellular, Salmonella enterica subsp. enterica serovar Typhimurium", "method_in_brief": "as §1"}, "Mus musculus [8]": {"test_system": "Mus musculus", "experiment": "Toxicity in BALB/c mouse at 100 mg/kg/day, po administered for five days", "assay_type": "organism-based", "parameters": "route oral", "conditions": "in vivo", "method_in_brief": "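Five-day repeat-dose study in female BALB/c mice (n = 5 per dose level): oral dosing once daily for five consecutive days in sterile water prepared fresh daily under yellow light, 20 ml/kg. Vehicle controls received sterile water only. Clinical observations and body weights were recorded, with blood for hematology and serum chemistry taken on day 6 before necropsy. A veterinary pathologist examined formalin-fixed tissues.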"}, "[9]": {"experiment": "Volume of distribution in Swiss Webster mouse at 5 mg/kg, iv by HPLC-MS/MS analysis", "assay_type": "ADME, organism-based", "parameters": "dose 5 mg/kg, route intravenous", "conditions": "in vivo", "method_in_brief": "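Male Swiss Webster mice (n = 3 per time point) got a single tail-vein bolus over ~10 to 20 s, 5 ml/kg. Compound was dissolved in sterile water at 2× and diluted 1:1 with 2× saline. Terminal blood was taken from 5 min to 72 h, and plasma was quantified by HPLC-MS/MS. Vss came from noncompartmental analysis.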"}, "[10]": {"experiment": "Induction of mutagenicity in Salmonella serovar Typhimurium TA 100 assessed as number of revertant colonies at 1 ug by Ames assay", "assay_type": "toxicity, Salmonella enterica subsp. enterica serovar Typhimurium", "conditions": "in vivo", "method_in_brief": "as §1"}, "[11]": {"experiment": "Induction of mutagenicity in Salmonella serovar Typhimurium TA 98 assessed as number of revertant colonies at 100 ug by Ames assay in presence of Aroclor 1254-induced rat liver S9 metabolic activation system", "assay_type": "toxicity, subcellular, Salmonella enterica subsp. enterica serovar Typhimurium", "method_in_brief": "as §1"}, "Mus musculus [12]": {"test_system": "Mus musculus", "experiment": "Toxicity in BALB/c mouse assessed as hypoactivity at 50 mg/kg/day, ip administered for five days", "assay_type": "organism-based", "parameters": "route intraperitoneal", "conditions": "in vivo"}, "Mus musculus [13]": {"test_system": "Mus musculus", "experiment": "Hepatotoxicity in BALB/c mouse assessed as ALT level in serum at 30 mg/kg/day, iv administered for five days (Rvb= 34 U/L)", "assay_type": "toxicity, organism-based", "parameters": "route intravenous", "conditions": "in vivo"}, "Leishmania donovani [14]": {"test_system": "Leishmania donovani", "experiment": "Antileishmanial activity against Leishmania donovani WR378 infected in golden Syrian hamster assessed as reduction in liver parasitemia at 50 mg/kg/day, po administered for five days", "assay_type": "functional", "conditions": "120 h", "method_in_brief": "as §2"}, "[15]": {"experiment": "Half life in Swiss Webster mouse at 66 mg/kg, po by HPLC-MS/MS analysis", "assay_type": "ADME, organism-based", "parameters": "dose 66 mg/kg, route oral", "conditions": "in vivo", "method_in_brief": "(§3)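 Male Swiss Webster mice, n = 3 per time point. For i.v., the compound was dissolved in sterile water, diluted 1:1 with 2× saline, and given as a tail-vein bolus over ~10–20 s. For p.o., it was given by gavage in sterile water. Dose volume was 5 ml/kg. Terminal plasma was taken from 5 min to 72 h and measured by HPLC-MS/MS (calibration 2.5–10,000 nM). Parameters came from noncompartmental analysis.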"}, "Mus musculus [16]": {"test_system": "Mus musculus", "experiment": "AUC (0 to infinity) in Swiss Webster mouse at 66 mg/kg, po by HPLC-MS/MS analysis", "assay_type": "ADME, organism-based, Plasma", "parameters": "time infinity, dose 66 mg/kg, route oral", "conditions": "in vivo", "method_in_brief": "as §3"}, "Mus musculus [17]": {"test_system": "Mus musculus", "experiment": "Hepatotoxicity in BALB/c mouse assessed as alkaline phosphatase level in serum at 100 mg/kg/day, po administered for five days (Rvb= 129 U/L)", "assay_type": "toxicity, organism-based", "parameters": "route oral", "conditions": "in vivo"}, "Mus musculus [18]": {"test_system": "Mus musculus", "experiment": "Renal toxicity in BALB/c mouse assessed as phosphorus level in serum at 10 mg/kg/day, iv administered for five days ((Rvb= 6.1 mg/dl)", "assay_type": "organism-based", "parameters": "route intravenous", "conditions": "in vivo", "method_in_brief": "(§4)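 Female BALB/c mice (n = 5 per dose), dosed once daily for 5 consecutive days p.o. (20 ml/kg) or i.v. (10 ml/kg) with compound in sterile water, prepared fresh daily under yellow light. Vehicle controls n = 5 per route. Clinical observations, body weights, serum chemistry and hematology on day 6 before necropsy; histopathology of formalin-fixed tissues. Chemistry analysed by one-way ANOVA with Dunnett's posttest.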"}, "Mus musculus [19]": {"test_system": "Mus musculus", "experiment": "Renal toxicity in BALB/c mouse assessed as blood urea nitrogen level in serum at 100 mg/kg/day, po administered for five days (Rvb= 29 mg/dl)", "assay_type": "organism-based", "parameters": "route oral", "conditions": "in vivo", "method_in_brief": "as §4"}, "Mus musculus [20]": {"test_system": "Mus musculus", "experiment": "Hepatotoxicity in BALB/c mouse assessed as ALT level in serum at 150 mg/kg/day, po administered for five days (Rvb= 36 U/L)", "assay_type": "toxicity, organism-based", "parameters": "route oral", "conditions": "in vivo"}, "Mus musculus [21]": {"test_system": "Mus musculus", "experiment": "Toxicity in BALB/c mouse assessed as tendency to startle at 50 mg/kg/day, ip administered for five days", "assay_type": "organism-based", "parameters": "route intraperitoneal", "conditions": "in vivo", "method_in_brief": "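Acute overt toxicity was checked in uninfected female BALB/c mice before the efficacy work. Compounds were given intraperitoneally once daily for 5 days, and mice were watched for clinical signs such as ruffled fur, hypoactivity, tremors, ataxia and startle, and for survival.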"}, "[22]": {"experiment": "Half life in Swiss Webster mouse at 1 mg/kg, iv by HPLC-MS/MS analysis", "assay_type": "ADME, organism-based", "parameters": "dose 1 mg/kg, route intravenous", "conditions": "in vivo", "method_in_brief": "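Male Swiss Webster mice, n = 3 per time point. For i.v., the compound was dissolved in sterile water, diluted 1:1 with 2× saline, and given as a tail-vein bolus over ~10–20 s. For p.o., it was given by gavage in sterile water. Dose volume was 5 ml/kg. Parameters came from noncompartmental analysis.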"}}}
{"smiles": "CC(C)Oc1cc(NC(=N)c2ccccn2)ccc1-c1ccc(-c2ccc(NC(=N)c3ccccn3)cc2OC(C)C)o1", "values": [{"measurement": "Activity", "setting": "[1]", "value": 38}, {"measurement": "Activity", "setting": "Leishmania donovani [2]", "value": 71, "unit": "%"}, {"measurement": "Activity", "setting": "Mus musculus [3]", "value": "Toxic"}, {"measurement": "inhibition in vivo at 100 mg/kg/day", "setting": "Leishmania donovani [4]", "value": 79, "unit": "%"}, {"measurement": "Activity", "setting": "[5]", "value": 47}, {"measurement": "Activity", "setting": "Mus musculus [6]", "value": 118, "unit": "U/L"}, {"measurement": "Activity", "setting": "[7]", "value": 38}, {"measurement": "Activity", "setting": "Mus musculus [8]", "value": "Non-toxic"}, {"measurement": "Vd", "setting": "[9]", "value": 15, "unit": "L/kg"}, {"measurement": "Activity", "setting": "[10]", "value": 152}, {"measurement": "Activity", "setting": "[11]", "value": 38}, {"measurement": "Activity", "setting": "Mus musculus [12]", "value": "Toxic"}, {"measurement": "Activity", "setting": "Mus musculus [13]", "value": 35, "unit": "U/L"}, {"measurement": "inhibition in vivo at 50 mg/kg/day", "setting": "Leishmania donovani [14]", "value": 76, "unit": "%"}]}
{"smiles": "CCOc1cc(NC(=N)c2ccccn2)ccc1-c1ccc(-c2ccc(NC(=N)c3ccccn3)cc2OCC)o1", "values": [{"measurement": "half-life", "setting": "[15]", "value": 30, "unit": "h"}, {"measurement": "AUC", "setting": "Mus musculus [16]", "value": 5.6, "unit": "µM·h"}, {"measurement": "Activity", "setting": "Mus musculus [17]", "value": 120, "unit": "U/L"}, {"measurement": "Activity", "setting": "Mus musculus [18]", "value": 8.1, "unit": "mg/dL"}, {"measurement": "Activity", "setting": "Mus musculus [19]", "value": 52, "unit": "mg/dL"}, {"measurement": "Activity", "setting": "Mus musculus [20]", "value": 220, "unit": "U/L"}, {"measurement": "Activity", "setting": "Mus musculus [21]", "value": "Toxic"}, {"measurement": "half-life", "setting": "[22]", "value": 17, "unit": "h"}]}
